Assay outcomes from PubChem.
RAD52 anneal inh: inhibitors of human RAD52 DNA annealing | AID 651710 | P43351 | hit rate 0.46% among 360,000 | inhibition, % at 18.7 µM | recombinant RAD52 DNA annealing, FRET fluorescence;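 active = every replicate showing at least 50% inhibition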
RAD54 branch: RAD54 (human) branch migration inhibition. Q92698. RAD54 Holliday junction branch migration, FAM/BHQ fluorescence. inhibition, % at 10.4 µM. hit rate 0.14% among 360,000. AID 602329;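 active = mean normalized replicate activity at least 40 and at least half of replicates scoring 40 or more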;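 note: 0% = median of neutral control wells and 100% = median of positive control wells; inhibitors cause a drop in the FAM fluorescence signal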
Target sequence (Q92698 whole entry, looked up): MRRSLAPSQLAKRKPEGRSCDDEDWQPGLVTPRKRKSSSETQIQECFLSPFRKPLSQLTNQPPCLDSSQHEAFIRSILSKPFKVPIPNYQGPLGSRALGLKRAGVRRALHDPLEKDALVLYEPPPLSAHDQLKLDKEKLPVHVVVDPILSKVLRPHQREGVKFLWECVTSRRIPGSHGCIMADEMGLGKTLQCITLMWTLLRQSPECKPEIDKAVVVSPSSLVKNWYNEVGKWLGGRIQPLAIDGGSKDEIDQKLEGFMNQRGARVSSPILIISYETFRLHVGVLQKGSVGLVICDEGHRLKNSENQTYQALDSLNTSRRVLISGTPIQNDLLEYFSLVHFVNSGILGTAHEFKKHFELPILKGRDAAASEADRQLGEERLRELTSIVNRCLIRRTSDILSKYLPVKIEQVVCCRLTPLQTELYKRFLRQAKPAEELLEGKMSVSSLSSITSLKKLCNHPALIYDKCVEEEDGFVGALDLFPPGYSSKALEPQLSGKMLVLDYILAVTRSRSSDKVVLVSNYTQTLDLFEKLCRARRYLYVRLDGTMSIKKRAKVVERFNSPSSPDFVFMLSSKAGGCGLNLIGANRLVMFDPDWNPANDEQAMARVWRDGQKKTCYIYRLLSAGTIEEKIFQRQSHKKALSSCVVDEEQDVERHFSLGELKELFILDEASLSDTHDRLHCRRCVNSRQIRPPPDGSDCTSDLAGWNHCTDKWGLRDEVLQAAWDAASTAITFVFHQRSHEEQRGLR
MLL AF4-AF9 inh: inhibitors of human MLL-AF4/AF9 interaction. P42568. AlphaScreen, biotin-AF4 peptide binding to FLAG-AF9. inhibition, % at 10 µM. hit rate 0.47% among 350,000;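 active = every replicate reaching a set inhibition limit, whatever the replicate mean, cut at about 25% in these data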;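 note: 0% = plate neutral control median and 100% = total signal loss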
GSIS activator: GLuc luminescence reporter in INS-1E cells, primary screen for activators of glucose-dependent secretion of insulin. AID 743287. activation, % at 16.6 µM. INS-1E GLuc reporter insulin secretion, 2-3 h. hit rate 0.61% among 370,000;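 active = lowest replicate activation of at least 40%, so every replicate reaches that level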;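 note: 0% = median of neutral control wells and 100% = median of IBMX positive control wells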
S100A4 MyoIIA: S100A4-myosin IIA interaction inhibition; inhibition, % at 10.7 µM; hit rate 0.14% among 360,000; AID 652163; S100A4/TAMRA-MyoIIA peptide fluorescence polarization;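 active = mean inhibition of at least 70% across replicates, with every replicate also reaching that level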
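incubation = readout 5 min after mixing, signal stable up to 60 min | system = S100A4 monomer protein | buffer or medium = HEPES pH 7.2 with CaCl2, KCl, NaCl, DTT, Triton | benchmarks = neutral control DMSO, positive control TFP | also added = fluorescent myosin IIA peptide, 5 nM | compound dosing = one concentration per compound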
* = called active by the depositor; i = inactive; ? = inconclusive; . = not tested or not shown; ! = not active in a repeat. Sampled rows, rich in hits. Any-hit rate of the full collection: about 1.3%.

SMILES	RAD52 anneal inh	RAD54 branch	MLL AF4-AF9 inh	GSIS activator	S100A4 MyoIIA
C[C@H](CO)N1C[C@H](C)[C@@H](CN(C)C(=O)Nc2ccc(N3CCN(C)CC3)cc2)OCc2cn(nn2)CCCC1=O	66*!	5	10	24	18
C[C@@H]1CN([C@@H](C)CO)C(=O)CCCn2cc(nn2)CO[C@@H]1CN(C)C(=O)Nc1ccc(N2CCN(C)CC2)cc1	42	1	7	12	15
O=S(=O)(c1ccc(F)cc1)N1CCCCN2[C@@H](CO)[C@@H](c3ccc(-c4ccccc4F)cc3)[C@@H]2C1	60*	2	0	.	1
COc1ccc2oc(-c3ccncc3)cc(=O)c2c1	2	8	-2	53*	-2
N#Cc1sc2nc(C3CC3)cc(-c3ccccc3)c2c1N	-7	-5	-8	49*	1
CCCCNc1c([N+](=O)[O-])ncn1C	-8	-6	-2	-4	4
O=C(OC1CCOC1=O)c1cc(-c2ccc(Cl)cc2)nc2ccccc12 (centres undefined)	-6	-5	3	56*	-3
C[C@H](CO)N1C[C@H](C)[C@H](CN(C)S(=O)(=O)c2cccs2)Oc2ccc(NC(=O)CCC(F)(F)F)cc2CC1=O	4	-3	-1	-5	-6
O=C(COC(=O)c1cccnc1Cl)Nc1cc(S(=O)(=O)N2CCCCCC2)ccc1Cl	-8	-1	0	42*	-3
CCNc1nn2ccccc2c1/C=C(\C#N)C(=O)OCC	-2	-11	-2	66*	-2
C#CCOCCOCCOCCNc1nc(N2CCN(C(=O)C([C@@H](C)O)n3cc([C@@H](N)CCCCN)nn3)CC2)nc(N2CCN(C(=O)[C@H](CCC(=O)O)n3cc([C@@H](N)CCCCN)nn3)CC2)n1 (some centres undefined)	-49	-37	17	10	0
C[C@@H]1CN([C@@H](C)CO)C(=O)c2cc(N(C)C)ccc2O[C@H]1CN(C)Cc1ccccc1	-13	0	-3	17	-5
C[C@@H]1CCCCO[C@H](CN(C)Cc2ccccc2)[C@H](C)CN([C@@H](C)CO)C(=O)c2cc(NC(=O)Nc3ccc(F)cc3)ccc2O1	53*	5	9	-20	4
COCCCNC(=O)c1cc2c(-c3ccc(Cl)cc3)nn(C)c2s1	-10	-1	-3	0	-3
COc1cccc(C(=O)Nc2ccc3c(c2)C(=O)N(C)C[C@H](OC)[C@@H](C)CN(C)[C@@H](C)CO3)c1	10	2	-1	-5	-6
CN(C)CCN(C(=O)c1ccc2c(c1)OCCO2)c1nc2cc3c(cc2s1)OCO3	0	34	10	-4	-2
O=c1c2ccccc2sn1-c1cccc(Cl)c1	-5	5	-14	-18	0
COc1ccc(NC(=O)Nc2ccc3c(c2)C(=O)N([C@@H](C)CO)C[C@H](C)[C@H](CN(C)Cc2ccccc2)OCCCC[C@@H](C)O3)cc1	60*	6	12	-30	-1
COc1cc(OC)c2ccc(=O)oc2c1C(CCN1CCN(c2ccccc2)CC1)c1ccc(N(C)C)cc1 (centres undefined)	-26	-10	26*	-36	14
C[C@H](CO)N1C[C@H](C)[C@@H](CN(C)C(=O)CC2CC2)Oc2ncc(C#CC3CC3)cc2C1=O	-3	-3	1	-3	0
O=C(Nc1nnc(S(=O)(=O)N2CCOCC2)s1)c1ccc(Cl)cc1	-4	2	-13	0	-1
O=c1[nH]nc(-c2ccc(F)cc2)cc1Cc1cccs1	-21	.	.	46*	-7
COc1ccc(N2CC(O)=C(c3nc(-c4ccc(Cl)cc4)cs3)C2=N)cc1	-24	.	0	-11	-7
Cc1ccc(C2(CCNCc3ccc(N(C)C)cc3)CCOC(C(C)C)C2)cc1 (centres undefined)	-41	.	40*	.	-12
Cc1ccc(Oc2ncc(-c3ccc(Cl)cc3)cn2)cc1	.	-7	.	46*	.
SMILES	RAD52 anneal inh	RAD54 branch	MLL AF4-AF9 inh	GSIS activator	S100A4 MyoIIA
NNC(=O)c1cccc(O)c1	.	-6	.	43*	.
NCCCNCCCCNCCCN	111*	4	?	4	2
C[C@@H]1CCCCO[C@H](CN(C)C(=O)Nc2ccc(F)cc2)[C@H](C)CN([C@H](C)CO)C(=O)c2cc(NC(=O)c3ccncc3)ccc2O1	-1	5	-1	6	17
CCCC(=O)Nc1ccc2c(c1)OC[C@H](C)N(Cc1cccc(F)c1)C[C@H](C)[C@H](OC)CN(C)C2=O	-3	-6	3	-20	-2
O=C(C1CCCC1)N1CCCCN2[C@H](CO)[C@H](c3ccc(C#CC4(O)CCCC4)cc3)[C@@H]2C1	-1	8	-1	.	3
C[C@@H](NC(=O)C[C@@H]1CC[C@H](NC(=O)C2CCC2)[C@H](CO)O1)c1ccccc1	10	-6	1	14	107*
CCOc1ccc(CCNC(=O)COc2cccc(-n3cnnn3)c2)cc1OCC	-10	-1	-5	44*	8
COc1ccc(-c2ccc3c(c2)[C@@H]2[C@@H](CCN2C(=O)C2CCCCC2)[C@@H](CO)N3C)cc1	-16	7	-3	-14	-10
O=C(Nc1ccc(-c2nc3ccccc3o2)cc1)c1ccc2c(c1)OCO2	-21	-4	3	9	1
O=C(c1ccccc1)N1CC2(C1)[C@@H](c1ccccc1)[C@@H](CO)N2Cc1ccccn1	-7	.	0	6	11
COCCCNC(=O)/C=C1\Sc2ccccc2N(Cc2ccccc2F)C1=O	-10	7	-40	2	-5
CC[C@@H]1CC2=C(C(=O)OC(C)(C)O2)[C@H](c2ccc(F)cc2)O1	6	-4	-2	45*	-4
CC(C)OC(=O)Cn1cc(C#N)c2ccccc21	7	.	-3	-9	-2
COc1cc(O)c(C(CCN2CCCC2)c2ccc3c(c2)OCO3)c(OC)c1 (centres undefined)	0	4	17	-8	2
CC[n+]1c(/C=C/c2ccc(OC)c(OC)c2)ccc2ccccc21	9	6	0	-1	-5
C[C@H]1CN([C@@H](C)CO)S(=O)(=O)c2ccc(C3=CCCCC3)cc2O[C@H]1CN(C)C(=O)Cc1cccnc1	0	4	5	-6	-11
COc1ccc(CN(C)C[C@@H]2OCCCC[C@H](C)Oc3ccc(NC(=O)Nc4ccc5c(c4)OCO5)cc3C(=O)N([C@H](C)CO)C[C@H]2C)cc1	47	5	25*	-39	-3
O=C(C1=NN(c2ccccc2)C(=O)CC1)N1CCc2ccccc2C1	-27	2	-2	113*	-13
COc1ccc(/C=C/C(=O)NC(=S)NN2CCCCC2c2cccnc2)cc1OC (centres undefined)	-23	.	3	70*	14
CC(C)C[C@H]1COCn2nncc2CC[C@@H](Cc2ccccc2)C(=O)N1	14	.	6	-2	-3
COc1ccc(NC(=O)Nc2ccc3c(c2)C(=O)N([C@H](C)CO)C[C@@H](C)[C@H](CN(C)S(=O)(=O)c2ccccc2)O3)cc1	-20	5	2	-2	-4
